The entries come from a sample that favours hits as a whole.
CHOP inh: inhibitors of CHOP promoter induction, primary screen, cell-based, unfolded protein response, luciferase reporter; CHO-K1 CHOP-promoter luciferase, tunicamycin-induced, 15-18 h; inhibition, % at 10 µM; 220,000 tested, 3.8% active;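 active = compounds that reduced the stress-induced luciferase reporter signal by more than about 70% of percent inhibition, limit read from the data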;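 also: 0% = tunicamycin plus vehicle and 100% = wells without tunicamycin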
UPR CHOP act: activators of apoptotic CHOP UPR arm, primary screen, cell-based, CHO-CHOP luciferase reporter, luminescence, uHTS; UPR activation; percent of tunicamycin response over DMSO baseline; activation, % at 10 µM; 330,000 tested, 0.34% active; AID 449763, 2010;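 active = at 10 µM dose, activation of 40% or more, normalized to positive control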;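 also: 100% = tunicamycin at 10 µg/mL and 0% = DMSO alone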
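Evaluation: % reporter activation, DMSO baseline versus tunicamycin full activation; System: CHO-CHOP luciferase reporter cell line; Input: 500 cells/well; Incubation: 6 h compound treatment, 37 °C; Measured by: Steady-Glo luciferase luminescence; Dosing: one dose, 10 µM in 0.5% DMSO; Buffer or medium: F12 medium, 10% FBS; Benchmarks: positive tunicamycin 10 µg/mL, negative DMSO alone.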
XBP1 UPR activ: activators of adaptive XBP1 UPR arm, primary screen, cell-based, CHO-XBP1 luciferase reporter, luminescence, uHTS; IRE1-XBP1 UPR activation; percent of tunicamycin response, DMSO as zero; activation, % at 20 µM; 330,000 tested, 0.33% active; AID 463104, 2010;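 active = versus positive control, 20 µM dose yields 30% or more activation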;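 also: 100% = tunicamycin at 10 µg/mL and 0% = DMSO only wells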
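assay system = CHO-XBP1 luciferase reporter cells | amount = 1000 cells/well | buffer or medium = F12 plus 10% FBS | compound dosing = single point, 20 µM final compound, 1% DMSO | incubation = 16-18 h cell attachment at 37 °C, then 6 h compound exposure | detection = Steady-Glo luminescence read | controls = tunicamycin 10 µg/mL and vehicle-only wells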
A1 inh: caspase 3/7 activation in MEF A1-2A-BIM cells, primary screen, A1 inhibitor project, cell-based, luminescence, HTS | Caspase-Glo 3/7 luminescence, 3 h; percent of clofoctol response, vehicle zero | caspase activation, % (no concentration beside the values) | 330,000 tested, 0.066% active | AID 2462, 2010;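 active = over half of replicate activation scores above 10%, or exactly half above 10 with the replicate mean above 10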
CHOP inh conf: retest of CHOP induction inhibitors, confirmation, cell-based; shares compounds with CHOP inh; CHO-CHOP promoter luciferase reporter, tunicamycin-induced, luminescence; inhibition, % at 10 µM; 2,100 tested, 45% active;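 active = mean of three repeat readings of reporter signal inhibition above a set limit, cut at about 70% in these data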;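 also: 0% = tunicamycin plus vehicle and 100% = wells lacking tunicamycin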
* = called active by the depositor; . = not tested or not shown.

SMILES	CHOP inh	UPR CHOP act	XBP1 UPR activ	A1 inh	CHOP inh conf
O=[N+]([O-])c1ccc(S(=O)(=O)Nc2ccc(-c3csc(-c4ccccc4)n3)cc2)cc1	19	-2	-1	0	.
CN1CCN(C(=S)NC(CC(=O)c2ccccc2)c2ccccc2)CC1 (configuration not stated)	1	0	0	0	.
Cc1cc(C)n(CC(=O)N2CCCC(N3CCN(c4cccc(C(F)(F)F)c4)CC3)C2)n1 (configuration not stated)	.	0	-3	1	.
Cc1ccc(-n2c(Cl)c(Cl)nc(Cl)c2=O)cc1	110*	.	.	0	114*
NS(=O)(=O)c1ccc(N2N=C(c3ccccc3)CC2c2ccc(F)cc2)cc1 (configuration not stated)	105*	-2	0	1	-26
CSc1nc2c(cnn2-c2ccc(C)c(C)c2)c(=O)[nH]1	100*	0	5	-1	111*
CCCCS/C(N)=N/N=C/c1cc(C)ccc1O	102*	1	4	1	-6
Cc1ccc(OCCCC(=O)Nc2nncs2)cc1	31	-1	-2	0	.
Cc1cc2cc(CNC(=O)Nc3cccc(Cl)c3)ccc2n1C	17	0	-2	1	.
CC(C)[C@H](NC(=O)C1CC(=O)N(c2ccc3c(c2)OCO3)C1)C(=O)NC1CCCC1 (some centres not stated)	.	-1	-5	0	.
C[C@H](NC(=O)c1[nH]cnc1C(=O)Nc1ccc(Cl)cc1)C(=O)OC(C)(C)C	105*	1	-2	2	91*
CC(C)COc1ccc(C(=O)Nc2ccc(NC(=O)c3ccco3)c(Cl)c2)cc1	101*	-2	6	1	69
CC(=O)NC(Cc1ccccc1)C(=O)N1CCN(C(=S)NCC(C)C)CC1 (configuration not stated)	16	-1	-3	2	.
Cc1cccc(N=Nc2c(N)n[nH]c2-c2ccc(Cl)cc2)c1	109*	0	2	-1	108*
O=C(CSc1nnc(SCc2cccc3ccccc23)s1)N/N=C/c1c[nH]c2ccccc12	105*	0	3	-1	34
CC(C)N(C(=O)CSc1nnc(Cn2nnc3ccccc32)n1C)C(C)C	3	1	5	0	.
BrC(=C\c1ccccc1)/C=N/N1CCN(Cc2ccccc2)CC1	98*	0	-5	1	30
Cc1cc(/C(=N/O)C(C)(C)NO)ccc1Cl	102*	0	2	0	-76
O=C(CCCOc1ccc(Cl)cc1Cl)N/N=C\C1CCCCC1	105*	1	-1	0	83*
Cc1nn(-c2ccccc2)c(C)c1/C=N/n1c(-c2ccc(Cl)cc2)n[nH]c1=S	103*	0	9	1	48
Cc1cccc(CS(=O)(=O)Cc2ccc(C(=O)NC(C)c3ccccc3)o2)c1 (configuration not stated)	.	1	-1	1	.
Cc1ccc(/C=C2\OC(=O)c3ccccc32)cc1	58	5	0	-11	.
Cc1cc(C)c(S(=O)(=O)ON2C(=O)c3ccccc3C2=O)cc1C	108*	0	2	1	87*
Cc1noc(C)c1NC(=O)N(C)C[C@H]1Oc2ccc(NC(=O)CCN3CCOCC3)cc2C(=O)N([C@H](C)CO)C[C@@H]1C	.	0	0	2	.
Cc1cc(Cl)c(S(=O)(=O)N2CCN(c3cccc(C)c3C)CC2)cc1OCC(N)=O	107*	0	-4	1	70
CCOC(=O)Cc1csc(NC(=O)NC2(C(F)(F)F)Oc3cc(Cl)c(Cl)cc3O2)n1	102*	-2	7	0	110*
O=C1C2C3C=CC(CO)(O3)C2C(=O)N1c1ccccc1-c1ccccc1 (configuration not stated)	.	8	-5	2	-27
CC1(C)CC(C(CCN(Cc2ccccc2)C(=O)c2ccco2)c2ccc(F)cc2)CCO1 (configuration not stated)	101*	.	.	1	79*
COc1ccc(C2=NN(C(=O)c3ccco3)C(c3cc4ccccc4nc3Cl)C2)cc1 (configuration not stated)	103*	3	16	-1	71*
Cc1ccc(CNCC(O)(c2ccccc2)c2ccc(Cl)cc2)cc1 (configuration not stated)	99*	.	.	.	135*

Screening data as filed in PubChem BioAssay.
